# ChEMBL document CHEMBL3272251, “Synthesis of 5-substituted uracil derivatives” (1976)
# Experiments:
# Format in all cases: functional
# [1] = system: Staphylococcus aureus; test: Antibacterial activity against Staphylococcus aureus assessed as bacterial growth at 0.1 mM after 20 hrs by turbidometry relative to control
# In short: (§1)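 Tested at 1 × 10^-4 M in broth culture, a lower level chosen for limited solubility. Each inhibitor solution received a 2% inoculum of E. coli B or Staph. aureus stock culture. Incubated 20 hr at 37°C, then growth read as turbidity at 500 nm against untreated controls.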
# [2] = system: Escherichia coli; test: Antibacterial activity against Escherichia coli B assessed as bacterial growth at 0.1 mM after 20 hrs by turbidometry relative to control; in short: as §1
# [3] = system: Escherichia coli; test: Antibacterial activity against Escherichia coli B assessed as bacterial growth at 1 mM after 20 hrs by turbidometry relative to control
# In short: (§2)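 Broth culture of E. coli B or Staph. aureus at inhibitor concentration 1 × 10^-3 M. Inoculum was 2% of stock culture added to each inhibitor solution. After 20 hr incubation at 37°C, turbidity was read at 500 nm and compared with controls.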
# [4] = system: Staphylococcus aureus; test: Antibacterial activity against Staphylococcus aureus assessed as bacterial growth at 1 mM after 20 hrs by turbidometry relative to control; in short: as §2
SMILES,Activity [1] [%],Activity [2] [%],Activity [3] [%],Activity [4] [%]
O=c1[nH]cc(-c2ncc[nH]2)c(=O)[nH]1,90,90,–,–
O=C(O)/C=C/c1c[nH]c(=O)[nH]c1=O,90,90,–,–
O=c1[nH]cc(-c2c[nH]cn2)c(=O)[nH]1,90,90,–,–
O=C(CO)c1c[nH]c(=O)[nH]c1=O,–,–,90,90
C[N+](C)(C)CC(=O)c1c[nH]c(=O)[nH]c1=O.[Br-],–,–,90,90
Nc1nc(-c2c[nH]c(=O)[nH]c2=O)cs1,–,–,90,90
